Measured values as given in ChEMBL document CHEMBL1131636, “Conformationally constrained analogues of the muscarinic agonist 3-(4-(methylthio)-1,2,5-thiadiazol-3-yl)-1,2,5,6-tetrahydro-1-methylpyr idine. Synthesis, receptor affinity, and antinociceptive activity” (J Med Chem, 1998).

Key:
[1] = tested on: Mus musculus; test: In vivo antinociceptive activity was measured using mouse grid shock (MGS) assay in mice upon subcutaneous administration; format: functional; conditions: sc
How it was run: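 Mice dosed sc by body weight, then shocked via stainless steel grid floor 30 min later. Vocalization detected acoustically. Percent increase in latency = (postdrug − predrug)/(cutoff − predrug) × 100 per animal, averaged per dose. Ten mice per dose and for controls. ED50 derived.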

[2] = tested on: Mus musculus; test: Compound was tested for its ability to induce salivation in mice upon subcutaneous administration; format: functional; conditions: sc
How it was run: (§1)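 Mice dosed sc, scored just before the 30-min postdrug grid-shock test. Salivation or tremor rated 0–3 per animal. Scores multiplied by number of mice, summed per group (n = 10), and expressed as % of maximum sum (30). ED50 derived.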

[3] = target: T1, Muscarinic acetylcholine receptor M4 (Homo sapiens, UniProt P08173); test: Compound was evaluated for its ability to displace [3H]- N-methyl-scopolamine ([3H]-NMS) binding to cloned CHO cell lines expressing Muscarinic acetylcholine receptor M4; format: cell-based
T1 sequence (P08173 whole entry): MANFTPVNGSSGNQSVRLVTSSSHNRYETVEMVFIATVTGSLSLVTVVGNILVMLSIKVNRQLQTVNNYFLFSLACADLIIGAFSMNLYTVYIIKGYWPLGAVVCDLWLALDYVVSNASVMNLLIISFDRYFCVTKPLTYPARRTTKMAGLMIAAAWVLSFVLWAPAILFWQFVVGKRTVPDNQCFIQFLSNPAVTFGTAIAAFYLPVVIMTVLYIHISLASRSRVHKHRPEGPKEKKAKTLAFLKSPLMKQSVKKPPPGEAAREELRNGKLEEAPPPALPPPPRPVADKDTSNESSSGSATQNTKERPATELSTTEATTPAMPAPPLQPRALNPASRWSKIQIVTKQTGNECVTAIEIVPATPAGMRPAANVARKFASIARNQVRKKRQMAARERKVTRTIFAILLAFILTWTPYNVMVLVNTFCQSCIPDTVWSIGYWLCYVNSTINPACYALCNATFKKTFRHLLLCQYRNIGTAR

[4] = target: T2, Muscarinic acetylcholine receptor M1 (Homo sapiens, UniProt P11229); test: (§2) Compound was evaluated for its ability to displace [3H]N-methylscopolamine ([3H]NMS) binding to cloned CHO cell lines expressing Muscarinic acetylcholine receptor M1; format: cell-based
T2 sequence (P11229 whole entry): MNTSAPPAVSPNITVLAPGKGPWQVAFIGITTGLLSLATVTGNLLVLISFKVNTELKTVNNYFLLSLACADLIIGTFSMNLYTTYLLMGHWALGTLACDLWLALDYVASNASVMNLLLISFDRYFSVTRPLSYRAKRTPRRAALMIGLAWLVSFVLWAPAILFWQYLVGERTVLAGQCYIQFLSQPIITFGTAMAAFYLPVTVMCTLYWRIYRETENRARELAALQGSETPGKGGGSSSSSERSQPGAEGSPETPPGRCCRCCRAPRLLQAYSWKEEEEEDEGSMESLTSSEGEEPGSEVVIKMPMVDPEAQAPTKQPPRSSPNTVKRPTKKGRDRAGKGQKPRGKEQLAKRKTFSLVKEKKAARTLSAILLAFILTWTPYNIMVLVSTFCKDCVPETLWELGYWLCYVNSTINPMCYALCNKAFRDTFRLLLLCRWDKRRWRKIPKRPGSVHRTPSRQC

[5] = target: Muscarinic acetylcholine receptor M3 (Homo sapiens, UniProt P20309); test: Compound was evaluated for its ability to displace [3H]N-methylscopolamine ([3H]NMS) binding to cloned CHO cell lines expressing Muscarinic acetylcholine receptor M3; format: cell-based
[6] = target: T3, Muscarinic acetylcholine receptor M5 (Homo sapiens, UniProt P08912); test: Compound was evaluated for its ability to displace [3H]- N-methyl-scopolamine ([3H]NMS) binding to cloned CHO cell lines expressing Muscarinic acetylcholine receptor M5; format: cell-based
T3 sequence (P08912 whole entry): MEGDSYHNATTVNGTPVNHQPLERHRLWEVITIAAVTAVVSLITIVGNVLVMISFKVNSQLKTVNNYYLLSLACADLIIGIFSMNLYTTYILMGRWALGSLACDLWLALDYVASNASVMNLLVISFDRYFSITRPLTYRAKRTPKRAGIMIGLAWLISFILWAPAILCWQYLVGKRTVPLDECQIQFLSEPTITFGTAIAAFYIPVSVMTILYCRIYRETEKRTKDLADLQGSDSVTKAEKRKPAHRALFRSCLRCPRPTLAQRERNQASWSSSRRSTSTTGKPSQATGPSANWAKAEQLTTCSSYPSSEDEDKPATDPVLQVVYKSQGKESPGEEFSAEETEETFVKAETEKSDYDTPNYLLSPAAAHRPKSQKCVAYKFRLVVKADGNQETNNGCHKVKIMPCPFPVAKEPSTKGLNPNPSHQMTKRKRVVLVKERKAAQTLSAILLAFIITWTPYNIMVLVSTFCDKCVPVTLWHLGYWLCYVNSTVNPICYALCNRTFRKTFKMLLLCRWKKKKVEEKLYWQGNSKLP

[7] = target: T4, Muscarinic acetylcholine receptor M2 (Homo sapiens, UniProt P08172); test: Compound was evaluated for its ability to displace [3H]- N-methyl-scopolamine ([3H]NMS) binding to cloned CHO cell lines expressing Muscarinic acetylcholine receptor M2; format: cell-based
T4 sequence (P08172 whole entry): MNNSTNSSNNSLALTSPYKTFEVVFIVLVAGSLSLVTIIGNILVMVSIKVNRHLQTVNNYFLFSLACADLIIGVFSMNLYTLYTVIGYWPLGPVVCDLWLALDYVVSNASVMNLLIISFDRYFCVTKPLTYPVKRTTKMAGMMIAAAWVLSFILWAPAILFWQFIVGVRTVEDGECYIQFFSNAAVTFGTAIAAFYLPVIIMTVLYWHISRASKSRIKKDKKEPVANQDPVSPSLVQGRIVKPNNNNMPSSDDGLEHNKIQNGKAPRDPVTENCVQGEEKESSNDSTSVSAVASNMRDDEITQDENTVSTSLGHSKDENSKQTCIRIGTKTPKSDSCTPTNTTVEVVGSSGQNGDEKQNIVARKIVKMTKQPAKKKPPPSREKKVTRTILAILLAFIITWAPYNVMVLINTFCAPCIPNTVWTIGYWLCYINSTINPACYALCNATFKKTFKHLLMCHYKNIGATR

[8] = target: Muscarinic acetylcholine receptor; test: In vitro Binding affinity was measured on Muscarinic acetylcholine receptor on rat brain membranes using [3H]oxotremorine-M; parameters: species or system Membrane
How it was run: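 Rat brain homogenate washed by 40000g centrifugation and resuspended in Hepes pH 7.4. Incubated with 1.0 nM (final) [3H]Oxo-M for 30 min at 25 °C. […] Filtered on glass fiber, washed with ice-cold buffer, scintillation counted. IC50 from at least four concentrations in triplicate, Hill equation.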

[9] = tested on: Mus musculus; test: Compound was tested for its ability to induce tremors in mice subcutaneous administration; format: functional; conditions: sc; how it was run: as §1
[10] = target: T2, Muscarinic acetylcholine receptor M1; test: as §2; format: cell-based; remark: listed apart in the source
How it was run: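 Membranes from CHO cells expressing cloned m1 receptor, prepared in 20 mM sodium phosphate pH 7.4 (200g spin, then 40000g for 45 min at 4 °C; stored −80 °C). 23–45 μg protein incubated with [3H]NMS (5 nM as added) and test compound for 2 h. WGA-coated SPA beads added, counted after a further 2 h.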

[11] = target: Muscarinic acetylcholine receptor; test: In vitro Binding affinity was measured against Muscarinic acetylcholine receptor on rat brain membranes using [3H]oxotremorine-M

Chain of Muscarinic acetylcholine receptor M3 (P20309 whole entry): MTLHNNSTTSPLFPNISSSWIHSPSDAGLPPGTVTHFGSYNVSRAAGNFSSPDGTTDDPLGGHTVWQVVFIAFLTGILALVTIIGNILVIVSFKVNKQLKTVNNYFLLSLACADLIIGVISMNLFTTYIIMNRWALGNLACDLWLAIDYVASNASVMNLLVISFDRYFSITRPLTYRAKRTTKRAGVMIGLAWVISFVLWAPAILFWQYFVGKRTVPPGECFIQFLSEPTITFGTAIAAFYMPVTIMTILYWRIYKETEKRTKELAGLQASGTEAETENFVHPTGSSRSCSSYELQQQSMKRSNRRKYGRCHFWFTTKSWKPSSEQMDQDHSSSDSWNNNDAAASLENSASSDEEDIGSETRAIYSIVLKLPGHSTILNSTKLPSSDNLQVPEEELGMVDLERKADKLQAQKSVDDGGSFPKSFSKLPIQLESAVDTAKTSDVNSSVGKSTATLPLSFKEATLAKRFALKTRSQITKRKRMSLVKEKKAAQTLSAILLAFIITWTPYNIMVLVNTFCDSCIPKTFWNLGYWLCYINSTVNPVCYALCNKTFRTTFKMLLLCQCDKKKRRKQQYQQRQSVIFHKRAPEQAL

Structure (SMILES)	IC50 [8]	IC50 [10]	ED50 [1]	ED50 [2]	IC50 [3]	IC50 [4]	IC50 [5]	IC50 [6]	IC50 [7]	ED50 [9]	IC50 [11]
CN1CCC2=C(C1)c1nsnc1SC2	0.0278 µM		10.4 mg/kg	13 mg/kg	14.5 µM	20.5 µM	9.7 µM	23 µM	2.2 µM	> 30 mg/kg	
CSc1nsnc1C1=C(C)CCN(C)C1	> 0.5 µM		> 30 mg/kg	> 30 mg/kg	> 100 µM	> 100 µM	> 100 µM	100 µM	100 µM	> 30 mg/kg	
COC(=O)C1=CCCN(C)C1 [ARECOLINE]			16 mg/kg	15 mg/kg						15 mg/kg	
O=C1CCCN1CC#CCN1CCCC1 [OXOTREMORINE]			0.038 mg/kg	0.2 mg/kg	5 µM	9 µM	17 µM	8 µM	0.4 µM	0.2 mg/kg	0.005 µM

Now from value to compound, other results behind:

IC50 [8]	IC50 [10]	Structure (SMILES)	ED50 [1]	ED50 [2]	IC50 [3]	IC50 [4]	IC50 [5]	IC50 [6]	IC50 [7]	ED50 [9]	IC50 [11]
0.0445 µM		c1cc2nsnc2c2c1CCNC2	4.4 mg/kg	5.1 mg/kg	100 µM	100 µM	100 µM	100 µM	6.7 µM	6.4 mg/kg	
0.0045 µM	1.8 µM	CSc1nsnc1C1=CCCN(C)C1	4 mg/kg	6 mg/kg	1.2 µM		1.6 µM	2.1 µM	0.48 µM	> 10 mg/kg	
0.0355 µM		C1Cc2sc3nsnc3c2CN1	4.6 mg/kg	8.8 mg/kg						15.8 mg/kg	
0.0076 µM		CSc1nsnc1C1=CCCNC1	1.8 mg/kg	7.4 mg/kg						4.5 mg/kg	
